Furin inhibitor – blocks human furin protease activity; P09958; purified furin, fluorogenic substrate cleavage; inhibition, % at 20 µM or 30 µM; actives 0.061% (n = 220,000); AID 463115; in the data active means inhibition above about 25%
Target sequence (P09958 108-714 limits assumed): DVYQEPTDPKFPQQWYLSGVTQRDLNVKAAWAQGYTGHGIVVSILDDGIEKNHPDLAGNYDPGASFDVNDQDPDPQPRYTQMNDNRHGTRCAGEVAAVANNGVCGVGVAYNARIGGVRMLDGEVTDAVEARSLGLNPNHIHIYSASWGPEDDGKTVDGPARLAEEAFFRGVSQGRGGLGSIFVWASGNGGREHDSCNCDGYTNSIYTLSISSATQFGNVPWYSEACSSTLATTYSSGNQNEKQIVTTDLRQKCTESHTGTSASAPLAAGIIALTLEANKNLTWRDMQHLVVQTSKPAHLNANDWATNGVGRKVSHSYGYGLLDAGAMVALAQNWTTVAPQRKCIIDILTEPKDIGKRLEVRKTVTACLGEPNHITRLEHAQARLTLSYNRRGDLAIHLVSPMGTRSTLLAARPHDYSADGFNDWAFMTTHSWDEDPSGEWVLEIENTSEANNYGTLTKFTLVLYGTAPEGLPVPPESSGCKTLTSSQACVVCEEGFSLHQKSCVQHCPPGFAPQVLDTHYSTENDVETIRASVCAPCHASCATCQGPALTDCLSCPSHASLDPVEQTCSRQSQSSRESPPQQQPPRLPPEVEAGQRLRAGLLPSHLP
EP2 antag – EP2 receptor (human) inhibition; AID 1422; C6 glioma cells expressing human EP2, cAMP TR-FRET; cells stimulated with saturating PGE2; P43116; inhibition, % at 25 µM; actives 0.52% (n = 260,000);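 active means percent inhibition above 40 after rounding to a whole number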;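 further: rat C6 glioma host cells with rolipram phosphodiesterase inhibitor present; the protocol text gives 20 µM as final concentration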
GASC-1 inh – human JMJD2C demethylase inhibition; Q9H3R0; GST-JMJD2C(1-420) H3K9me3 demethylation, DELFIA europium; inhibition, % at 2.35 µM; actives 0.069% (n = 330,000);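 active means more than half of a compound's replicate wells show inhibition beyond 50%, single wells judged on their own value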;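 further: signal counts dimethyl H3K9 product captured on neutravidin plate; 0% = median of DMSO wells and 100% = 0.3 times that DMSO median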
EP2 modulator – modulates human prostaglandin E2 receptor EP2 signaling; P43116; EP2-expressing cells, cAMP HTRF FRET, PGE2 co-stimulation; induction, % at 25 µM; AID 940; actives 0.83% (n = 260,000);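 active means compounds whose cAMP rise, as percent of the full-agonist control response, exceeds 60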;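 further: rat C6 glioma line stably carrying human EP2 under a CMV promoter; the protocol text gives 20 µM as final concentration; 100% = response of wells given 1 µM PGE2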
NR2E3 ag-1 – NR2E3 (human) agonism | GST-NR2E3/biotin-RetCOR TR-FRET, 1536-well | Q9Y5X4 | AID 2300 | inhibition of corepressor binding, % at 4.78 µM | actives 0.12% (n = 320,000);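 active means percent inhibition above the cutoff of mean plus 3 SD of all tested compounds, set per screening campaign, cut at about 20% in these data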;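 further: 0% = DMSO wells and 100% = biotin wells as full block of FRET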
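Material – GST-tagged NR2E3 plus biotinylated RetCOR corepressor · Quantity – NR2E3 fusion 1.35 nM · Times – 5 h incubation at 4 °C · Medium – pH 7.5 Tris-based buffer · Technique – TR-FRET, Eu(K)-anti-GST donor, streptavidin-D2 acceptor, ex 340, em 617/671 nm · Benchmarks – high control biotin, low control 0.6% DMSO · Format – 1536-well plates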
NR2E3 ag-2 – human photoreceptor-specific nuclear receptor agonism; Q9Y5X4; CHO-S Gal4-NCOR/VP16-NR2E3 two-hybrid, luciferase; inhibition of corepressor binding, % at 3.98 µM; actives 0.35% (n = 360,000);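 active means inhibition above the mean of all tested compounds plus 3 SD, cut at about 70% in these data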;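 further: 0% = DMSO with NR2E3 transfected cells and 100% = cells lacking NR2E3 construct; higher means lower luciferase signal from less NR2E3 corepressor binding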
* = called active by the depositor; ? = inconclusive; / = not tested or not shown; ! = not active in a repeat. A selection: hits, their analogues and other compounds. The true share with any hit is near 1.3%.

SMILES	Furin inhibitor	EP2 antag	GASC-1 inh	EP2 modulator	NR2E3 ag-1	NR2E3 ag-2
CCC(c1nnnn1C(C)(C)C)N(Cc1cc2cc(C)ccc2[nH]c1=O)C1CCCCC1 (stereo unspecified)	/	17.5	/	75.1*	/	/
C[C@H](CO)N1C[C@H](C)[C@@H](CN(C)S(=O)(=O)c2ccccc2)Oc2c(NC(=O)CCC(F)(F)F)cccc2C1=O	/	/	52.8*	/	/	8.4
CN1CC(c2ccccn2)C2(SC(=S)N(Cc3ccccc3)C2=O)C12C(=O)Nc1ccccc12 (stereo unspecified)	-12.2	6.9	0.3	24.5	0.8	-33.1
C=CCn1c(-c2ccccc2)ccc(C#N)c1=O	-15.6	3.8	-4.7	64.1*	-1.5	-36.5
CC1=NOC(=O)/C1=C\c1ccc(-c2cccc(Cl)c2)o1	2.6	109.4*	2.8	-35.3	-1.0	-13.0
[Cu].c1ccc2c(c1)-c1nc-2nc2[n-]c(nc3nc(nc4[n-]c(n1)c1ccccc41)-c1ccccc1-3)c1ccccc21	/	54.3*	/	1.4	/	/
CC(=O)Nc1ccc(S(=O)(=O)NCCC(=O)Nc2ccc(C)c(Cl)c2)cc1	-11.9	7.0	-32.7	-10.0	0.0	11.4
CCOC(=O)c1c(-c2ccncc2)csc1N	-19.7	10.0	-3.2	8.9	-0.2	-11.3
CCNc1nc(NCC)nc(SCCOC(=O)c2ccccc2)n1	-11.0	6.3	0.9	63.3*	1.7	-0.3
COc1ccc(Cn2c(/C=C/c3ccccc3)nc3ccccc32)cc1	-9.8	-1.7	0.3	42.6	2.9	-130.1
CCCCC1C(=O)CC[C@H]2[C@@H]1CC(=O)[C@@H]2C/C=C\CCCC(=O)O (stereo partly specified)	-8.1	14.3	2.1	80.3*	-2.6	6.8
CC(=O)N1c2ccc(S(=O)(=O)NCCC(=O)N(C)Cc3ccccc3)cc2CC1C (stereo unspecified)	/	/	1.5	/	0.5	-5.5
O=C(COC(=O)c1ccccn1)Nc1cc(C(F)(F)F)ccc1Cl	/	8.6	/	-5.4	/	/
COc1cccc(-n2nnc3c(=O)n(Cc4ccccc4Cl)cnc32)c1	28.0*	6.4	-6.4	22.2	-2.0	-4.8
Cc1cccc(C(=O)N[C@H](C(=O)Nc2nnc(C3CC3)s2)C(C)C)c1	-18.8	5.3	-4.0	11.2	-4.0	15.2
CNc1snc(C)c1C(=O)OCC(=O)c1cc(F)ccc1OC	/	/	/	/	-0.5	28.1
N#CSc1cnc(N)s1	/	110.5*	/	-120.5	/	/
COc1ccc(N=C2NN=C(c3ccc4c(c3)OCCO4)CS2)cc1	-1.8	40.8*	7.7	-1.8	2.4	-39.3
CCOc1ccc2[nH]c(=O)c(CN(Cc3ccco3)S(=O)(=O)c3ccc(OC)cc3)cc2c1	/	17.6	/	-104.0	/	/
Oc1ccc2ccccc2c1/C=C/c1ccc2c(Br)cc(Br)c(O)c2n1	/	41.8*	/	4.3	/	-6.5
COc1ccc(S(=O)(=O)Nc2cc(C(C)C)c(O)cc2C)cc1	29.9*	6.6	-0.9	29.3	1.9	-1.2
N#Cc1ccccc1NC(=O)COC(=O)c1ccc2c(c1)OCCO2	-16.4	16.3	-1.9	-24.4	-4.7	1.1
COC(=O)c1sc(NC(=O)c2cc(C)on2)nc1C	/	/	-5.0	/	-0.6	-32.9
O=C1NC2(CCN(C(=O)C3CCN(C(=O)Cc4ccccc4)CC3)CC2)Oc2ccccc21	/	5.2	/	-28.7	/	/
COc1ccccc1CNC(=O)c1cccc(S(=O)(=O)N2CCN(c3ccc(F)cc3)CC2)c1	/	/	0.7	/	2.3	-5.1
SMILES	Furin inhibitor	EP2 antag	GASC-1 inh	EP2 modulator	NR2E3 ag-1	NR2E3 ag-2
Cc1cc2cc3c(cc2nc1SCC(=O)c1ccccc1)OCO3	/	12.7	/	70.3*	/	/
Cc1nc2c(-c3ccc(Cl)cc3)cnn2c(N)c1-c1ccc(F)cc1	/	/	6.1	/	0.7	31.7
O=c1cc(C(F)(F)F)[nH]c2c(C(F)(F)F)cccc12	-18.3	9.1	2.3	6.9	3.8	100.5*
CCOC(=O)C(C)n1nc(C)n2c(cc3sc(C)cc32)c1=O (stereo unspecified)	/	/	/	-3.0	/	/
O=c1cc(-c2ccccc2Cl)oc2c(NS(=O)(=O)c3cc(Cl)cc(Cl)c3O)ccc(O)c12	-5.6	45.0*	6.7	8.4	3.8	-20.2
CCCCCCSC1=C(C#N)C(=O)NC2(CCCCC2)S1	-4.7	1.2	19.5	40.7	4.7	-80.1
CCc1nn(CC(=O)NC2CCCC2)c(=O)c2cc3ccsc3n12	/	/	/	-24.0	/	/
CC1CCc2c(sc3ncn4c(=O)n(CC(=O)N5CCC(C(N)=O)CC5)nc4c23)C1 (stereo unspecified)	/	/	/	-33.8	/	/
N#Cc1ccc(N=c2ssnc2Cl)cc1	4.0	146.6*	57.7*!	-29.4	0.3	-28.2
COC(=O)c1ccccc1NC(=O)C12CC3CC(C1)CC(n1cnc(Cl)n1)(C3)C2	-21.1	12.3	-14.7	62.2*	1.2	-8.0
c1ccc(-c2nc(N3CCOCC3)c3ccccc3n2)nc1	-5.4	11.2	7.4	2.9	0.4	-17.9
O=C(Nc1cccc(NC(=O)c2ccccc2Br)c1)c1ccc(Br)o1	/	17.1	/	-162.3	/	/
Cc1nnc(N2C(=O)C(O)=C(C(=O)c3ccco3)C2c2ccc(C(C)(C)C)cc2)s1 (stereo unspecified)	-14.9	57.2*	2.3	12.1	8.1	-17.6
Cc1ccc(NS(=O)(=O)c2ccc(-n3cccn3)cc2)cc1Cl	/	/	/	/	/	3.6
CCCCC1=CC2=C(c3ccco3)C(=O)C(C)(OC(=O)c3ccc(OC)cc3)C(=O)C2=CN1C1CC1 (stereo unspecified)	-23.8	10.8	-7.0	3.1	8.9	-4.5
Cc1ccccc1CSc1ncnc2ccccc12	-28.3	13.0	-0.8	62.4*	3.2	2.6
CCc1cc(C(c2ccccn2)N2CCN(C)CC2)c(NC(=O)c2ccccc2)s1 (stereo unspecified)	25.1*	3.2	-5.5	12.8	0.3	18.5
O=C(/C(=C/O)N=Nc1cccc(C(F)(F)F)c1)c1ccccc1	-16.2	5.3	-5.8	62.0*	0.8	-5.7
CCC(C)(C)n1nnnc1C(C(C)C)N(Cc1ccccc1)Cc1cc2cc(C)ccc2[nH]c1=O (stereo unspecified)	/	14.3	/	79.6*	/	/
O=C1c2ccccc2C(=O)N1SC1CCCCC1	3.7	87.1*	-0.4	-35.7	2.1	8.2
C[C@@]1(CO)[C@H](O)CC[C@]2(C)[C@@H]1CC[C@H]1C[C@H]3C[C@]12CC[C@@]3(O)COC(=O)CN	/	51.7*	/	-3.4	/	/
CCc1ccccc1-n1c(SCC(=O)OC)nc2ccccc2c1=O	/	2.7	/	50.0	/	/
Clc1ccc(N=c2ssnc2Cl)cc1	-17.0	109.7*	?	-68.2	1.4	7.9
CCc1[nH]nc2c1C(c1ccc(Br)s1)C(C#N)=C(N)O2 (stereo unspecified)	-19.5	44.3*	-104.8	-17.0	6.7	-18.0
